Results pooled from the literature.
Protocols differ between the studies behind these lines.
Target: Cyclin-dependent kinase 11A (CDK11A, Homo sapiens, UniProt Q9UQ88)
Sequence (Q9UQ88 1-783, as in one of the studies): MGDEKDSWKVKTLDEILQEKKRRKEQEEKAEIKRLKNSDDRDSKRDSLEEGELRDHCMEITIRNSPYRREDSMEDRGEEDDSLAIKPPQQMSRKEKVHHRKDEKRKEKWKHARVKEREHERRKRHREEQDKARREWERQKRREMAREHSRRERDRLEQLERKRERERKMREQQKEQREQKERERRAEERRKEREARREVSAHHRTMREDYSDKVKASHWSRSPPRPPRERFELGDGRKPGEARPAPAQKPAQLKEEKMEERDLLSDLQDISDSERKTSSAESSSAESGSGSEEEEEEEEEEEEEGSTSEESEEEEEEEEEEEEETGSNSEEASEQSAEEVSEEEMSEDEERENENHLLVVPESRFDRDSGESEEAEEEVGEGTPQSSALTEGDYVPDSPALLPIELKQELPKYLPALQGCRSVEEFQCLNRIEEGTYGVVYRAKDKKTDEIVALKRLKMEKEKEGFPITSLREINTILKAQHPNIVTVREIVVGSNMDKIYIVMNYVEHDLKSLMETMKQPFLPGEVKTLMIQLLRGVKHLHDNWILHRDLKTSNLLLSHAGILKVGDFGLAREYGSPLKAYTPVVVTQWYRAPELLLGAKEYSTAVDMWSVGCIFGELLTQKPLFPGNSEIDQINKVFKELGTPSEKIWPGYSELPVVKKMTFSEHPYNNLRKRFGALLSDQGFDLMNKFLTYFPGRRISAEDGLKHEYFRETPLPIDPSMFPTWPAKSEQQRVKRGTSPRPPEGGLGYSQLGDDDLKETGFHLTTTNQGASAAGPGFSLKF

For CN(C)c1nccc(-c2cnc3ncccn23)n1, the remaining binding was 100% (binding; 1 µM).
O=C(c1ccc(Nc2nccc(-c3cc4ccccc4s3)n2)cc1)N1CCC(N2CCCC2)CC1 gave a remaining binding of 80% (binding; competition with immobilised ligand; 1 µM).
Nc1ncc2c(n1)-c1c([nH]c3ccc(C#CC4CC4)cc13)CCCC2 gave a remaining binding of 93% (binding; competition with immobilised ligand; 1 µM).
O=C(Nc1cccnn1)N1CCC(=Cc2cccc(Oc3ccc(C(F)(F)F)cn3)c2)CC1 has a remaining binding of 82% (cell-free assay; competition with immobilised ligand; 1 µM).
The remaining binding of CN(C)c1ncc(F)c(-c2cnn3ncccc23)n1 is reported as 97% (binding; 1 µM).
CN1CCN(c2cnc3c(C4CCN(C(=O)c5ccc(OC(F)(F)F)cc5N)CC4)ncnc3c2)CC1 has a remaining binding of 61% (binding; competition with immobilised ligand; 1 µM).
CN(c1nccc(-c2cnn3ncccc23)n1)C1CC1 gave a remaining binding of 100% (binding; 1 µM).
With Cn1cc(Cl)c2c(Oc3c(F)cc(Nc4cc(Cl)nc(N)n4)cc3F)ccnc21 the remaining binding was 100% (binding; competition with immobilised ligand; 0.1 µM).
For COc1ncc2cc3ccccc3nc2c1C#N, the remaining binding was 93% (binding; competition with immobilised ligand; 5 µM).
For COc1cnc(Nc2cccc(S(N)(=O)=O)c2)nc1N1CCN(c2ccccc2)C(=O)C1, the remaining binding was 100% (binding; competition with immobilised ligand; 1 µM).
O=C(NCc1ncc(C(F)(F)F)cc1Cl)c1ccc2c(c1)C1(CCS(=O)(=O)CC1)[C@@H](C1CC1)N2S(=O)(=O)c1ccc(F)cc1 has a remaining binding of 100% (binding; competition with immobilised ligand; 1 µM).
With CCN1CCN(Cc2ccc(C(=O)Nc3ccc(C)c(Oc4ccc5c(c4)CC(=O)N5)c3)cc2C(F)(F)F)CC1 the remaining binding was 100% (binding; competition with immobilised ligand; 1 µM).
The remaining binding of CC1CCCN1c1nccc(-c2cnn3ncccc23)n1 (centres unmarked) is reported as 100% (binding; 1 µM).
The remaining binding of O=C(NCCCN1CCOCC1)c1ccc(Nc2ncc(Cl)c(-c3ccc(Cl)s3)n2)cc1 is reported as 23% (binding; competition with immobilised ligand; 1 µM).
The remaining binding of O=C(NCC1CCOCC1)c1n[nH]cc1NC(=O)c1c(F)cccc1F is reported as 91% (binding; competition with immobilised ligand; 1 µM).
The remaining binding of Cc1cnc(Nc2ccc(C(=O)N3CCC(N4CCCC4)CC3)cc2)nc1-c1cc2ccccc2s1 is reported as 100% (binding; competition with immobilised ligand; 1 µM).
With CCC(=O)N[C@@H]1CC[C@H](C(=O)N(C)c2ccc(-c3nc4ccccc4o3)cc2)C1 the remaining binding was 100% (binding; competition with immobilised ligand; 1 µM).
With N[C@@H]1CCN(c2nccc(-c3cnn4ncccc34)n2)C1 the remaining binding was 98% (binding; 1 µM).
The remaining binding of CSc1cccnc1N1CCN(Cc2nc3ccccc3[nH]2)CC1 is reported as 100% (binding; competition with immobilised ligand; 1 µM).
With C[C@@H]1CCN(c2nccc(-c3cnn4ncccc34)n2)C1 the remaining binding was 85% (binding; 1 µM).
